Entries after “also recorded” stand apart in the source; their conditions may differ. Where two headings read alike, the source gives them in different places. Positions of bridges follow the written chain, without caps; N, C: chain ends. Non-standard residues stand in square brackets, D forms with d. Residues, ends and D or L forms follow the SMILES beside them. No end group written: not given here. *: point of attachment. S5 = C=CCCC[C@](C)(N)C(=O)O; code λ = not defined here; Dap = NC[C@H](N)C(=O)O; ClAc = O=C(CCl)*
B2: hBfl-1ΔTm(1–149) (domain or fragment)
chain: MTDCEFGYIYRLAQDYLQCVLQIPQPGSGPSKTSRVLQNVAFSVQKEVEKNLKSCLDNVNVVSVDTARTLFNQVMEKEFEDGIINWGRIVTIFAFEGILIKKLLRQQIAPDVDTYKEISYFVAEFIMNNTGEWIRQNGGWENGFVKKFE

Assays:
[1] = target: Recombinant hBcl-2 protein (human); experiment: DELFIA displacement assay
[2] = target: Bcl-xL ΔTM (Bcl-xL deletion mutant lacking the transmembrane domain) (human); experiment: DELFIA displacement assay
[3] = target: T1, hBfl-1 (Homo sapiens, UniProt Q16548); experiment: Isothermal titration calorimetry against hBfl-1; format: binding; conditions: VP-ITC, reverse fashion (protein titrated into compound), 25 °C, PBS + 10% DMSO
T1 sequence (Q16548 with tags, fused parts or gaps): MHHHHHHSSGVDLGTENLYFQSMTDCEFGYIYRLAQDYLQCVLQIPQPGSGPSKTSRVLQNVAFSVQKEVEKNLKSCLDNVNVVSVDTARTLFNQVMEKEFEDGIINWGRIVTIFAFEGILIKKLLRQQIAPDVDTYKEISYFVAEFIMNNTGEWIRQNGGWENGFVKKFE

[4] = tested on: primary CLL cells; format: cell-based, human; conditions: primary CLL cells alone or cocultured with stroma-NK-tert cells, 48 h
Outline: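 Primary CLL cells were taken as PBMC from heparinized patient blood by Ficoll density gradient, using samples >95% CD5+/CD19+. They were cultured in RPMI with 10% heat-inactivated FBS at 3 × 10^5 cells/well, 37 °C, 5% CO2, alone or on bone-marrow NK-tert stroma ([…]), with test compound for 48 h. Cells were gated CD19/CD5 (4 °C, 30 min), stained with DiOC6 (30 min, 37 °C), and analysed by flow cytometry as % SIA.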

[5] = target: T1, hBfl-1; experiment: Covalent adduct formation by SDS gel electrophoresis; format: binding; conditions: hBfl-1 10 μM, equimolar peptide, 15 min to 2 h
Outline: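 Synthetic peptide and human Bcl-2 family protein were incubated together at equimolar 10 μM. hBfl-1 (10 μM) was sampled with or without peptide at 15 min, 30 min, 1 h and 2 h. Samples were resolved by SDS-PAGE and stained with Coomassie.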

[6] = target: T1, hBfl-1; experiment: DELFIA displacement of biotinylated BID BH3 peptide from hBfl-1; format: binding; conditions: hBfl-1 versus hMcl-1
[7] = target: 130E7 (covalent hBIM derived BH3 peptide, Ac-λ…-NH2) (human); experiment: ITC
[8] = target: T2, hMcl-1 (172–323) (human), Q07820; experiment: DELFIA displacement assay
T2 chain: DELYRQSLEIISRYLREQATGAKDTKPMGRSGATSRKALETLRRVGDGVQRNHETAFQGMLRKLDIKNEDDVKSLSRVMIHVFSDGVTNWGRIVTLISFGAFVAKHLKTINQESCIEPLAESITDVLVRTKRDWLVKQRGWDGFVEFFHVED

[9] = target: Bcl-xL ΔTM (Bcl-xL deletion mutant lacking the transmembrane domain) (human); experiment: DELFIA displacement assay; remark: listed apart in the source
[10] = target: T3, hBfl-1ΔTm(1–149) (human); experiment: DELFIA displacement assay
T3 chain: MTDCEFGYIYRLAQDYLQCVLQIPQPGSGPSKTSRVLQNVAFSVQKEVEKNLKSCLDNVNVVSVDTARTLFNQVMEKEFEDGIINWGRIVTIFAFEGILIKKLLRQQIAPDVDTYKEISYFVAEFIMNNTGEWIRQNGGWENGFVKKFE

[11] = target: Recombinant hBcl-2 protein (human); experiment: DELFIA displacement assay; remark: listed apart in the source
[12] = target: T4, biotin-BID (Biotin-lc-EDIIRNIARHLAQVGDSMDR-NH2) (N-terminal biotin-lc (aminohexanoic acid); C-terminal amide); experiment: DELFIA displacement assay
T4 peptide: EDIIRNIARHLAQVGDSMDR

[13] = target: hMcl-1 (172–323) (human, UniProt Q07820 172-323); experiment: DELFIA displacement assay
[14] = target: B2; experiment: DELFIA displacement assay
[15] = target: B2; experiment: ITC

## NOXA A (Ac-…-NH2) (peptide)
[1]
  IC50: > 1000 nM
[2]
  IC50: > 1000 nM

## NOXA B (Ac-…-NH2) (peptide)
[1]
  IC50: > 1000 nM
[2]
  IC50: > 1000 nM

## CC[C@H](C)[C@H](NC(=O)[C@H](CNC(=O)CCl)NC(C)=O)C(=O)N[C@@H](C)C(=O)N[C@@H](CCC(N)=O)C(=O)N[C@@H](CCC(=O)O)C(=O)N[C@@H](CC(C)C)C(=O)N[C@@H](CCCNC(=N)N)C(=O)N[C@@]1(C)CCC/C=C\CCC[C@@](C)(C(=O)N[C@@H](Cc2ccccc2)C(=O)N[C@@H](CC(N)=O)C(=O)N[C@@H](C)C(=O)N[C@@H](Cc2ccc(O)cc2)C(=O)N[C@@H](Cc2ccc(O)cc2)C(=O)N[C@@H](C)C(=O)N[C@@H](CCCNC(=N)N)C(=O)N[C@@H](CCCNC(=N)N)C(N)=O)NC(=O)[C@H](CC(=O)O)NC(=O)CNC(=O)[C@H]([C@@H](C)CC)NC1=O [130D11] (Ac-[Dap](ClAc)IAQELR[S5]IGD[S5]FNAYYARR-NH2; staple (Z) 8-12)
[3]
  ITC KD hBfl-1: not detected; also recorded: no significant binding

## COc1cc([C@@H]2c3cc4c(cc3[C@@H](O[C@@H]3O[C@@H]5CO[C@@H](C)O[C@H]5[C@H](O)[C@H]3O)[C@H]3COC(=O)[C@H]23)OCO4)cc(OC)c1O [etoposide]
[4]
  single agent activity (% SIA), in words: limited activity

## Ac-CATQLRRFGDKLNFRQKLLN-NH2 [hNOXA]
[5]
  covalent complex with hBfl-1 (SDS-PAGE, Coomassie): formed a covalent complex
[6]
  increased affinity for hBfl-1 over hMcl-1: over 2 orders of magnitude

## Nc1nc(F)nc2c1ncn2[C@@H]1O[C@H](CO)[C@@H](O)[C@@H]1O [fludarabine]
[4]
  single agent activity (% SIA), in words: limited activity

B1: hMcl-1 (172-323), Q07820 172-323 (domain or fragment)
chain: DELYRQSLEIISRYLREQATGAKDTKPMGRSGATSRKALETLRRVGDGVQRNHETAFQGMLRKLDIKNEDDVKSLSRVMIHVFSDGVTNWGRIVTLISFGAFVAKHLKTINQESCIEPLAESITDVLVRTKRDWLVKQRGWDGFVEFFHVED
[7]
  Kd: 2 nM

## Ac-[code h]ATQLRRFGDKLNFRQKLLN-NH2 [homo_hNOXA (Ac-h…-NH2)]
[8]
  IC50: 266 nM
[9]
  IC50: > 1000 nM
[10]
  IC50: 83 nM
[11]
  IC50: > 1000 nM

## Ac-[code λ]ATQLRRFGDKLNFRQKLLN-NH2 (reading uncertain) [λ_hNOXA (Ac-λ…-NH2)]
[8]
  IC50: 233 nM
[9]
  IC50: > 1000 nM
[10]
  IC50: 287 nM
[11]
  IC50: > 1000 nM

## Ac-CATQLRRFGDKLN-NH2 [hNOXAs (Ac-…-NH2)]
[1]
  IC50: > 1000 nM
[2]
  IC50: > 1000 nM

## Ac-CATQLRRFGDKLNFRQKLLN-NH2 [hNOXA (Ac-…-NH2)]
[1]
  IC50: > 1000 nM
[2]
  IC50: > 1000 nM

## B2
[12]
  binding result: binds

## Ac-CATQLRRFGDKLN-NH2 [hNOXAs (Ac-CATQLRRFGDKLN-NH2)]
[13]
  IC50: > 1000 nM
[14]
  IC50: 15 nM

## Ac-AATQLRRFGDKLN-NH2 [C1A_hNOXAs (Ac-AATQLRRFGDKLN-NH2)]
[13]
  IC50: > 1000 nM
[14]
  IC50: > 1000 nM

## Ac-AELPPEFAAQLRKIGDKVYC-NH2 [NOXA A (Ac-AELPPEFAAQLRKIGDKVYC-NH2)]
[14]
  IC50: > 1000 nM

## Ac-PADLKDECAQLRRIGDKVNL-NH2 [NOXA B (Ac-PADLKDECAQLRRIGDKVNL-NH2)]
[14]
  IC50: 431 nM

## Ac-CATQLRRFGDKLNFRQKLLNLISKLFC-NH2 (also: cyclic (cyc_), mode of cyclisation not given here) [cyc_hNOXA (Ac-CATQLRRFGDKLNFRQKLLNLISKLFC-NH2)]
[13]
  IC50: 344 nM
[14]
  IC50: 86 nM

## Ac-CATQLRRFGDKLNFRQKLLN-NH2 [hNOXA (Ac-CATQLRRFGDKLNFRQKLLN-NH2)]
[13]
  IC50: 228 nM
[14]
  IC50: 7.5 nM

## [Dap](ClAc)IAQELRRIGDEFNAYYARR [130E7]
[15]
  Kd: 2.6 nM

## PRRPRRPRRPRRPRR[Dap](ClAc)IAQELRRIGDEFNAYYARR [130G4]
[15]
  Kd: 23 nM

Source: PMC5320539 (ACS Chemical Biology, 2016)
